For orientation: IC50 means the midpoint of a concentration-inhibition curve. High values mean a need for much substance, low ones inhibition by little substance. Usually ED50 stands for the dose at which the effect has come halfway, by size or by number of responders. Read a low ED50 as greater potency.

Among the data in ChEMBL document CHEMBL1140297, “Discovery of novel and potent small-molecule inhibitors of NO and cytokine production as antisepsis agents: synthesis and biological activity of alkyl 6-(N-substituted sulfamoyl)cyclohex-1-ene-1-carboxylate” (J Med Chem, 2005) are IC50, Activity and ED50 values, retold here.

Assay [1] concerns RAW264.7. As to the kind of experiment: Inhibition of LPS-induced nitric oxide production in mouse RAW264.7 cells. Format: functional, cell-based. In outline: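 RAW264.7 macrophages were plated at 1 × 10⁵ cells/well and cultured overnight. Cells were exposed to 10 ng/mL LPS with graded compound concentrations for 20 h at 37 °C, 5% CO₂, in phenol red-free RPMI1640 containing 1% heat-inactivated FBS. Supernatant nitrite was read fluorometrically with DAN followed by NaOH (ex 355/em 460 nm). IC50 is the concentration halving NO versus control; mean ± SD of two or three experiments.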

The test system of assay [2] is RAW264.7. As to the kind of experiment: Inhibition of LPS-induced IL6 production in mouse RAW264.7 cells by ELISA. Format: functional, cell-based. Summed up:
(§1)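 RAW264.7 cells (grown in RPMI1640 with 10% heat-inactivated FBS) were seeded at 1 × 10⁵ cells/well and left overnight. They were then stimulated with 10 ng/mL LPS (E. coli O111:B4) plus a range of compound concentrations for 20 h at 37 °C in phenol red-free RPMI1640 with 1% FBS. TNF-α and IL-6 in the supernatant were measured by ELISA.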
(In general: An ELISA detects its analyte on a solid surface through an enzyme-linked reagent.)

Assay [3] deals with RAW264.7. The experiment in a line: Inhibition of LPS-induced TNFalpha production in mouse RAW264.7 cells by ELISA. Format: functional, cell-based. In outline:
as §1

In assay [4] the test system is Mus musculus. As to the kind of experiment: Suppression of serum nitric oxide level in LPS-challenged BALB/c mouse endotoxin shock model at 0.1 to 3 mg/kg, iv. Format: functional, organism-based. Summed up:
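Female BALB/c mice were dosed iv at 0.1–3 mg/kg (10% glucuronylglucosyl-β-cyclodextrin vehicle) 1 h before LPS 7 mg/kg ip. Serum was taken at 6 h. Nitrate was reduced to nitrite with Aspergillus nitrate reductase and β-NADPH for 20 min, then read with DAN/HCl and NaOH fluorescence (ex 355/em 460 nm) against a sodium nitrite standard curve. n = 8 mice; means ± SE.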

Assay [5] relates to Mus musculus. As to the kind of experiment: Survival of LPS-challenged intravenously dosed BALB/c mouse endotoxin shock model. Format: functional. To be noted: iv. In outline:
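Female BALB/c mice (6-week-old, 15-21 g), acclimated at least one week. Compound dissolved in 10% (w/v) glucuronylglucosyl-β-cyclodextrin sodium salt, given iv at 0.3-3 mg/kg 1 h before lethal LPS (E. coli O111:B4, 7 mg/kg ip, in saline). Survival recorded for 7 days; 10 mice per group; Tarone's test with simple closed step-down method vs vehicle; ED50 as minimum effective dose.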

In assay [6] the test system is Mus musculus. The experiment in a line: Suppression of serum IL1-beta level in LPS-challenged BALB/c mouse endotoxin shock model at 0.1 to 3 mg/kg, iv. Format: functional, organism-based. In outline:
(§2)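 Female BALB/c mice (6-week-old) received compound iv at 0.1–3 mg/kg in 10% glucuronylglucosyl-β-cyclodextrin, 1 h before LPS 7 mg/kg ip. Serum was collected at 1 h for TNF-α, 2 h for IL-6 and 6 h for IL-1β, then assayed by ELISA. n = 8 mice; means ± SE; one-tailed Williams or Shirley-Williams test versus vehicle.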

The test system of assay [7] is Mus musculus. As to the kind of experiment: Suppression of serum IL6 level in LPS-challenged BALB/c mouse endotoxin shock model at 0.1 to 3 mg/kg, iv. Format: functional, organism-based. In outline:
as §2

In assay [8] the test system is Mus musculus. As to the kind of experiment: Suppression of serum TNF-alpha level in LPS-challenged BALB/c mouse endotoxin shock model at 0.1 to 3 mg/kg, iv. Format: functional, organism-based. In outline: as §2
Assay [9] concerns Mus musculus. As to the kind of experiment: Survival of LPS-challenged BALB/c mouse endotoxin shock model at 3 mg/kg, iv. Set-up: dose 3 mg/kg. Format: functional, organism-based. Summed up:
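Female BALB/c mice (6-week-old, acclimated at least 1 week) were given compound iv in 10% glucuronylglucosyl-β-cyclodextrin 1 h before a lethal LPS challenge (7 mg/kg ip). Survival was recorded for 7 days, with 10 mice per group. Survival was analysed by Tarone's test with a closed step-down method versus vehicle.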

The source made the active and inactive calls. The calls are words filed in the database; no cut-off is given here.

Turning to `C/C=C(\C(=O)OCC)C(CCC)S(=O)(=O)Nc1ccc(F)cc1Cl` (stereo unspecified), in assay [1], the IC50 was 2600 nM. In [1], `CCOC(=O)C1=CCCCC1S(=O)(=O)Nc1ccc(F)cc1F` (stereo unspecified) came in with an IC50 of 16 nM.

As to `CC(C)COC(=O)C1=CCCCC1S(=O)(=O)Nc1ccc(F)cc1F` (stereo unspecified), the IC50 in [1] came out at 49 nM. Same read-out and setting: as for `O=C(OCCO)C1=CCCCC1S(=O)(=O)Nc1ccc(F)cc1F` (stereo unspecified), the figure is 330 nM; as for `CC(C)OC(=O)C1=CCCCC1S(=O)(=O)Nc1ccc(F)cc1F` (stereo unspecified), 110 nM; as for `CCOC(=O)C1=CCCCC1S(=O)(=O)Nc1ccc(C#N)cc1Cl` (stereo unspecified), 1600 nM. Same read-out and setting: next, `CCOC(=O)C1=CCCCC1S(=O)(=O)Nc1ccccc1CC` (stereo unspecified): 130 nM; `CCOC(=O)C1=CCCCC1S(=O)(=O)Nc1ccccc1Cl` (stereo unspecified): 12 nM. Same read-out and setting: next, `CCOC(=O)C1=CCCC1S(=O)(=O)Nc1ccc(F)cc1Cl` (stereo unspecified): 110 nM. In the case of `CCOC(=O)C1=CCCC[C@@H]1S(=O)(=O)Nc1ccc(F)cc1Cl`, the IC50 in [1] worked out at 640 nM; in assay [2] it was 480 nM; in assay [3], 740 nM. For `CCOC(=O)C1=CCCCC1S(=O)(=O)Nc1ccc(F)cc1Cl` (stereo unspecified), the half-inhibitory concentration (IC50) in [1] is 3.2 nM; in assay [2], 2.5 nM; in assay [3] it was 3.4 nM. With `O=C1C2=C(CCCC2)S(=O)(=O)N1c1ccc(F)cc1`, in [1], inhibition was half-maximal at 4100 nM (IC50). Same read-out and setting: next, `CCOC(=O)C1=CCCCC1S(=O)(=O)Nc1ccc(Cl)cc1` (stereo unspecified): 400 nM; `CCCOC(=O)C1=CCCCC1S(=O)(=O)Nc1ccc(F)cc1F` (stereo unspecified): 29 nM. The same measure, in the same setting: next, `CCOC(=O)C1=CCCCC1S(=O)(=O)Nc1cccc(F)c1` (stereo unspecified): 150 nM; `CCOC(=O)C1=CCCCC1S(=O)(=O)Nc1c(F)cccc1F` (stereo unspecified): 160 nM. The same measure, in the same setting: as for `CCOC(=O)C1=CCCCC1S(=O)(=O)Nc1ccccc1C(=O)OC` (stereo unspecified), the figure is 1100 nM; as for `CCOC(=O)C1=C(S(=O)(=O)Nc2ccc(Cl)cc2F)CCCC1`, 1700 nM. Regarding `CCOC(=O)C1=CCCCC1S(=O)(=O)Nc1ccc(Cl)cc1F` (stereo unspecified), the IC50 in assay [1] came out at 160 nM; in [2], 170 nM; in [3], 230 nM.

In turn, `CCOC(=O)C1=CCCCC1S(=O)(=O)Nc1cc(F)c(F)cc1F` (stereo unspecified) came in with an IC50 in assay [1] of 30 nM. Regarding `CCOC(=O)C1=CCCCC1S(=O)(=O)Nc1nccs1` (stereo unspecified), the IC50 in [1] was above 10000 nM. Still for that read-out and setting: next, `CCCCOC(=O)C1=CCCCC1S(=O)(=O)Nc1ccc(F)cc1F` (stereo unspecified): 140 nM.

Turning to `CCOC(=O)C1=CCCC[C@H]1S(=O)(=O)Nc1ccc(F)cc1Cl` [RESATORVID], the IC50 in [1] amounted to 1.8 nM; in assay [2] it was 1.3 nM; in assay [3], 1.9 nM. Also, the outcome in assay [4], in assay [6], in assay [7], in assay [8] and in assay [9] was Active. Moreover, in [5], it took a dose of 0.3 mg/kg to reach the 50% effect level (ED50). In turn, `CCOC(=O)C1=CCCCCC1S(=O)(=O)Nc1ccc(F)cc1Cl` (stereo unspecified) had an IC50 in [1] of 240 nM. The same measure, in the same setting: next, `CCOC(=O)C1=C(S(=O)(=O)Nc2ccc(F)cc2)CCCC1`: 1400 nM; `CCOC(=O)C1=CCCCC1S(=O)(=O)N(C)c1ccc(Cl)cc1F` (stereo unspecified): 230 nM.

The compound `CCOC(=O)c1ccccc1S(=O)(=O)Nc1ccc(F)cc1Cl` registered an IC50 in [1] above 10000 nM. In assay [1], `CCOC(=O)C1=CCCCC1S(=O)(=O)Nc1ccccc1F` (stereo unspecified) registered an IC50 of 75 nM. Regarding `CCOC(=O)C1=CCCCC1S(=O)(=O)Nc1ccc(F)cc1` (stereo unspecified), in [1], half-maximal inhibition (IC50) was put at 110 nM. The same measure, in the same setting: as for `CCOC(=O)C1=C(S(=O)(=O)Nc2ccccc2)CCCC1`, the figure is above 8200 nM. `CCOC(=O)C1=CCCCC1S(=O)(=O)Nc1cccc(Cl)c1` (stereo unspecified) displayed an IC50 in assay [1] of 66 nM. The same measure, in the same setting: as for `CCOC(=O)C1=CCCCC1S(=O)(=O)Nc1ccc(Cl)cc1Cl` (stereo unspecified), the figure is 20 nM; as for `CCOC(=O)C1=CCCCC1S(=O)(=O)Nc1nncs1` (stereo unspecified), above 10000 nM; as for `COC(=O)C1=CCCCC1S(=O)(=O)Nc1ccc(F)cc1F` (stereo unspecified), 57 nM. Still for that read-out and setting: as for `CCOC(=O)C1=CCCCC1S(=O)(=O)Nc1cccc(F)c1F` (stereo unspecified), the figure is 140 nM; as for `CCOC(=O)C1=CCCCC1S(=O)(=O)Nc1ccccc1` (stereo unspecified), 260 nM; as for `CCOC(=O)C1=CCCCC1S(=O)(=O)Nc1ccc(C)cc1Cl` (stereo unspecified), 41 nM.
